In ChEMBL document CHEMBL2062365, “Suppressive effects of coumarins from Mammea siamensis on inducible nitric oxide synthase expression in RAW264.7 cells” (Bioorg Med Chem, 2012):

Experiments:
RAW264.7 [1] = test: Antiinflammatory activity in mouse RAW264.7 cells assessed as inhibition of LPS-induced NO production relative to control; format: functional, cell-based
Procedure, shortened: (§1)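 RAW264.7 cells (DMEM, 10% FBS, 37 °C, 5% CO2) seeded at 2.5 × 10^5 cells/well. After 6 h, nonadherent cells were washed off. Adherent cells were exposed to test compound for 10 min, then to LPS (E. coli 055:B5, final 10 µg/mL) for 18 h. Supernatant nitrite was measured by Griess reaction. Inhibition % = (A−B)/(A−C)×100, with C as the no-LPS control. IC50 was read graphically; N = 4, mean ± SEM. CAPE was the reference.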

RAW264.7 [2] = test: Antiinflammatory activity in mouse RAW264.7 cells assessed as inhibition of LPS-induced NO production at 30 uM relative to control; format: functional; procedure, shortened: as §1

Oc1c2ccccc2c2c3c(cccc13)N=N2 [SP-600125]
IC50 (RAW264.7 [1]): 17 µM | inhibition at 30 µM (RAW264.7 [2]): 74.6%
